Experimental data published in ChEMBL document CHEMBL4052610, “Evaluation of Dual 5-Lipoxygenase/Microsomal Prostaglandin E2 Synthase-1 Inhibitory Effect of Natural and Synthetic Acronychia-Type Isoprenylated Acetophenones” (J Nat Prod, 2017).
Active and inactive are the calls of the source. No cut-off for these calls is given here.

What was measured:
[1] = target: T1, Polyunsaturated fatty acid 5-lipoxygenase (Homo sapiens, UniProt P09917); assay: Inhibition of 5-LO in human peripheral blood neutrophils using arachidonic acid as substrate preincubated for 15 mins followed by substrate addition measured after 10 mins in presence of Ca2+ ionophore A23187 by RP-HPLC analysis
T1 sequence (P09917 whole entry): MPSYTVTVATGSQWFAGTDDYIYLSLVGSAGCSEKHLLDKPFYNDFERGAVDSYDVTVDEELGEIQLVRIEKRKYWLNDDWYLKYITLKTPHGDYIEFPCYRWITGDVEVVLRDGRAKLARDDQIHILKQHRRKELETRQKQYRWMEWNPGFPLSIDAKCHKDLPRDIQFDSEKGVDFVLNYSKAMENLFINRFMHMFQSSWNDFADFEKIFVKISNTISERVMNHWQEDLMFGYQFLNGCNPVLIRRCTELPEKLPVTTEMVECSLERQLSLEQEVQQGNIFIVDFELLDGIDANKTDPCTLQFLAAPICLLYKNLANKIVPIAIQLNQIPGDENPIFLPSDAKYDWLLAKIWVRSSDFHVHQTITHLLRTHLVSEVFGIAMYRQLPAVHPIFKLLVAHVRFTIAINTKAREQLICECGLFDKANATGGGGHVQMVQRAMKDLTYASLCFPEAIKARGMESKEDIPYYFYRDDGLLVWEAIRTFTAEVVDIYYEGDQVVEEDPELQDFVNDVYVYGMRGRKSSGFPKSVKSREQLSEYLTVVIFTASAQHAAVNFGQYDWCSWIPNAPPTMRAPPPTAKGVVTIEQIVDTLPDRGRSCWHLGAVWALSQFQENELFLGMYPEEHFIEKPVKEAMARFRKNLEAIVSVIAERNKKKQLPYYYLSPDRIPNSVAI

Neutrophil = assay: Cytotoxicity against human neutrophils assessed as reduction in cell viability up to 10 uM up to 30 mins by light microscopic and trypan blue exclusion assay; format: cell-based; details: 0.5 h
Summary of the method: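 Isolated human blood neutrophils (dextran sedimentation, Nycoprep, hypotonic lysis) in PBS pH 7.4 with 1 mg/mL glucose and 1 mM CaCl2. Compounds tested up to 10 μM for 30 min. Viability scored by light microscopy with trypan blue exclusion.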

Prostaglandin E synthase = target: T2, Prostaglandin E synthase (Homo sapiens, UniProt O14684); assay: Inhibition of human A549 cell microsomal membrane-derived mPGES-1 assessed as reduction in conversion of PGH2 to PGE2 preincubated for 15 mins followed by PGH2 addition measured after 1 min by RP-HPLC analysis; format: cell-based
T2 sequence (O14684 whole entry): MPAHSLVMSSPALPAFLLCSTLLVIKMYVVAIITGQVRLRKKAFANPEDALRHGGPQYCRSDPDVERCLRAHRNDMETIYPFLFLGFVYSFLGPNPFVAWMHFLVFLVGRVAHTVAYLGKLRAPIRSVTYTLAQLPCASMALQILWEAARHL

[2] = target: T1, Polyunsaturated fatty acid 5-lipoxygenase; assay: Inhibition of human recombinant 5-LO expressed in Escherichia coli MV1190 using arachidonic acid as substrate preincubated for 10 mins followed by substrate addition measured after 10 mins by RP-HPLC analysis
Summary of the method: (§1)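 Human 5-LO expressed in E. coli MV1190, partially purified on ATP-agarose, diluted in PBS with 1 mM EDTA and 1 mM ATP. Held 10 min at 4 °C with compound, warmed 30 s to 37 °C, started with 2 mM CaCl2 plus 20 μM AA. Run 10 min at 37 °C, stopped with methanol. LTB4 trans-isomers and 5-H(p)ETE measured by RP-HPLC. IC50 from 4–5 concentrations; n = 3–4.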

[3] = target: T3, Polyunsaturated fatty acid 5-lipoxygenase (Homo sapiens) (UniProt P09917); assay: Inhibition of human recombinant 5-LO expressed in Escherichia coli MV1190 assessed as residual activity at 10 uM using arachidonic acid as substrate preincubated for 10 mins followed by substrate addition measured after 10 mins by RP-HPLC analysis relative to control; summary of the method: as §1
T3 sequence (whole entry): T1 sequence (P09917 whole entry)

Mus musculus [4] = assay: (§2) Anti inflammatory in CD-1 mouse assessed as reduction in zymosan-induced inflammatory cell infiltration by measuring inflammatory cell level in peritoneal exudates at 10 mg/kg, ip preincubated for 30 mins followed by zymosan addition measured after 4 hrs […] (reference value: 7.3 +/- 0.72 10^6); format: functional
Mus musculus [5] = assay: Anti inflammatory in CD-1 mouse assessed as reduction in zymosan-induced inflammatory cell infiltration level in peritoneal exudates at 10 mg/kg, ip preincubated for 30 mins followed by zymosan addition measured after 4 hr relative to control; format: functional; parameters: scale not given: the % may be the effect or the level left
[6] = target: T3, Polyunsaturated fatty acid 5-lipoxygenase (Homo sapiens); assay: Reversible inhibition of human recombinant 5-LO expressed in Escherichia coli MV1190 using arachidonic acid as substrate preincubated for 15 mins followed by 10 fold dilution measured after 10 mins by RP-HPLC analysis
Summary of the method: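 Semipurified recombinant human 5-LO in the cell-free assay (2 mM CaCl2, 20 μM AA, 10 min at 37 °C, RP-HPLC read-out). Reversibility tested by wash-out using 10-fold dilution. Means ± SEM, n = 3–4.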

Mus musculus [7] = assay: Anti inflammatory activity in CD-1 mouse assessed as reduction in zymosan-induced LTC4 level in peritoneal exudates at 10 mg/kg, ip preincubated for 30 mins followed by zymosan addition measured after 30 mins by enzyme immunoassay relative to control; format: functional; parameters: scale not given: the % may be the effect or the level left
Mus musculus [8] = assay: Anti inflammatory activity in CD-1 mouse assessed as reduction in zymosan-induced LTC4 by measuring LTC4 level in peritoneal exudates at 10 mg/kg, ip preincubated for 30 mins followed by zymosan addition measured after 30 mins by enzyme immunoassay (reference value: 92.2 +/- 12.8 ng/ml); format: functional
[9] = target: T3, Polyunsaturated fatty acid 5-lipoxygenase (Homo sapiens); assay: Competitive inhibition of human recombinant 5-LO expressed in Escherichia coli MV1190 using different concentration of arachidonic acid as substrate preincubated for 15 mins followed by substrate addition measured after 10 mins by RP-HPLC analysis; details: in the assay text read “preincubated for 10 mins” for “preincubated for 15 mins”
Summary of the method: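 Semipurified recombinant human 5-LO assayed in the cell-free format with CaCl2 and varying AA concentrations, products measured by RP-HPLC. Representative experiment of three independent runs.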

Mus musculus [10] = assay: Anti inflammatory activity in CD-1 mouse assessed as reduction in zymosan-induced PGE2 by measuring PGE2 level in peritoneal exudates at 10 mg/kg, ip preincubated for 30 mins followed by zymosan addition measured after 30 mins by enzyme immunoassay (reference value: 10.5 +/- 1.34 ng/ml); format: functional
Mus musculus [11] = assay: Anti inflammatory activity in CD-1 mouse assessed as reduction in zymosan-induced PGE2 by measuring PGE2 level in peritoneal exudates at 5 mg/kg, ip preincubated for 30 mins followed by zymosan addition measured after 30 mins by enzyme immunoassay (reference value: 10.5 +/- 1.34 ng/ml); format: functional
Mus musculus [12] = assay: as §2, with “at 5” for “at 10”; format: functional

Structure (SMILES)	IC50 [1]	Activity (Neutrophil)	IC50 (Prostaglandin E synthase)	IC50 [2]	Activity [3]	other results
CC(=O)c1c(O)c(CC=C(C)C)c(O)c(C(CC(C)C)c2c(O)c(CC=C(C)C)c(O)c(C(C)=O)c2O)c1O	> 10 µM	Non-Toxic	> 10 µM	> 10 µM	> 50%	
CC(=O)c1c(O)cc(O)c(CC=C(C)C)c1O		Non-Toxic	> 10 µM			
COc1c(CC=C(C)C)c(O)c(C(CC(C)C)c2c(O)c3c(c(C(C)=O)c2O)OC(C)(C)C=C3)c(O)c1C(C)=O (configuration not stated)	> 10 µM	Non-Toxic	4.2 µM	6 µM	< 50%	
COc1c(CC=C(C)C)c(O)c(C(CC(C)C)c2c(O)c3c(c(C(C)=O)c2O)OC(C(C)(C)O)C3)c(O)c1C(C)=O (configuration not stated)	4.5 µM	Non-Toxic	1.1 µM	> 10 µM	< 50%	
COc1c(CC=C(C)C)c(O)c(C(CC(C)C)c2c(O)c(C(C)=O)c(O)c3c2OC(C(C)(C)O)C3)c(O)c1C(C)=O (configuration not stated) [ACROFOLIONE A]	7.3 µM	Non-Toxic	1.3 µM	5.3 µM	< 50%	
CC(=O)c1c(O)cc(O)c(C/C=C(\C)CCC=C(C)C)c1O	1.4 µM	Non-Toxic	3.5 µM	1 µM	< 50%	Activity (Mus musculus [4]): 5 ×10⁶ No_unit; Activity (Mus musculus [5]): 32%; inhibition [6]: Active; Activity (Mus musculus [7]): 38%; Activity (Mus musculus [8]): 57.3 ng/mL; inhibition [9]: inactive; Activity (Mus musculus [10]): 11.3 ng/mL
COc1ccc2c(c1)c(CC(=O)O)c(C)n2C(=O)c1ccc(Cl)cc1 [INDOMETHACIN]						Activity (Mus musculus [11]): 3.52 ng/mL; Activity (Mus musculus [12]): 2.08 ×10⁶ No_unit
CC(=O)c1c(O)c(C(CC(C)C)c2c(O)c3c(c(C(C)=O)c2O)OC(C)(C)C=C3)c(O)c2c1OC(C)(C)C=C2	> 10 µM	Non-Toxic	1.2 µM	2.4 µM	< 50%	
C=C(C)C1Cc2c(O)c(C(CC(C)C)c3c(O)c4c(c(C(C)=O)c3O)OC(C(=C)C)C4)c(O)c(C(C)=O)c2O1 (configuration not stated)	5 µM	Non-Toxic	> 10 µM	> 10 µM	< 50%	
CC(=O)c1c(O)cc(O)c(C(CC(C)C)c2c(O)cc(O)c(C(C)=O)c2O)c1O	6.3 µM	Non-Toxic	1 µM	1.7 µM	< 50%	
COc1c(CC=C(C)C)c(O)c(C(CC(C)C)c2c(O)c(CC=C(C)C)c(O)c(C(C)=O)c2O)c(O)c1C(C)=O (configuration not stated)	2.3 µM	Non-Toxic	1.1 µM	2.7 µM	< 50%	
COc1c(CC=C(C)C)c(O)c(C(CC(C)C)c2c(O)c(C(C)=O)c(O)c3c2OC(C)(C)C(O)C3)c(O)c1C(C)=O (configuration not stated)	5 µM	Non-Toxic	1.9 µM	2 µM	< 50%	
CC(=O)c1c(O)c(C/C=C(/C)CCC=C(C)C)c(O)c(C(CC(C)C)c2c(O)c(C/C=C(\C)CCC=C(C)C)c(O)c(C(C)=O)c2O)c1O (configuration not stated)	> 10 µM	Non-Toxic	5.34 µM	3.6 µM	< 50%	
CC(c1cc2ccccc2s1)N(O)C(N)=O (configuration not stated) [ZILEUTON]						Activity (Mus musculus [8]): 65 ng/mL
COc1c(CC=C(C)C)c(O)c(C(CC(C)C)c2c(O)c3c(c(C(C)=O)c2O)OC(C)(C)C(O)C3)c(O)c1C(C)=O (configuration not stated)	5.3 µM	Non-Toxic	2.7 µM	7.3 µM	< 50%	
C=C(C)[C@@H](O)Cc1c(O)c(C(C)=O)c(O)c(C(CC(C)C)c2c(O)c(CC=C(C)C)c(OC)c(C(C)=O)c2O)c1O (some centres not stated)	6.3 µM	Non-Toxic	1.1 µM	2.5 µM	< 50%	
